Experimental data collected from several papers.
Lines come from different studies, so protocols differ.
Target: LIM domain kinase 1 (LIMK1, Homo sapiens, UniProt P53667)

Compound	test	setting	endpoint	result
CC(C)(O)[C@H]1CC[C@H](Nc2ccc3ncc(-c4cccc(C(F)(F)F)c4)n3n2)CC1	enzyme activity, inhibitor	1 µM	remaining activity	76.3%
N#CCCc1ccc2c(c1)-c1[nH]c3ccc([N+](=O)[O-])cc3c1CC(=O)N2	cell-free assay	0.5 µM	remaining signal	99.9%
CC(C)(C)c1nc(-c2cccc(NS(=O)(=O)c3c(F)cccc3F)c2F)c(-c2ccnc(N)n2)s1	enzyme activity, inhibitor, radiometric	1 µM	remaining activity	98%
O=C(O)[C@@H]1[C@@H](Cn2nnc3ccccc3c2=O)CC[C@H]1C(=O)c1ccc(OCCC2CCOCC2)cc1	cell-free assay, competition with immobilised ligand	1 µM	remaining binding	100%
O=C1Nc2ccc(Cl)cc2C1=Cc1cc(Cl)c(O)c(Cl)c1	cell-free assay	0.5 µM	remaining signal	83.7%
Cc1sc(C(=O)NC2COC2)cc1-n1cc(NC(=O)Nc2c(F)cccc2Cl)cn1	enzyme activity, inhibitor	10 µM	remaining activity	105%
CCN(CC)CCNC(=O)c1c(C)[nH]c(/C=C2\C(=O)Nc3ccc(F)cc32)c1C	enzyme activity, inhibitor	0.3 µM	inhibition	-9%
Nc1nc(Nc2ccc(S(N)(=O)=O)cc2)nn1C(=O)c1c(F)cccc1F	cell-free assay	0.5 µM	remaining signal	16.6%
CSc1cccnc1N1CCN(Cc2nc3ccccc3[nH]2)CC1	cell-free assay, competition with immobilised ligand	1 µM	remaining binding	100%
O=C(Nc1cnn(-c2csc(C(=O)NC3COC3)c2)c1)Nc1c(F)cccc1Cl	enzyme activity, inhibitor	5 µM	remaining activity	104%
COc1cc(Nc2c(C#N)cnc3cc(OCCCN4CCN(C)CC4)c(OC)cc23)c(Cl)cc1Cl	cell-free assay	0.5 µM	remaining signal	96.4%
CCCS(=O)(=O)Nc1ccc(F)c(C(=O)c2c[nH]c3ncc(-c4ccc(Cl)cc4)cc23)c1F	enzyme activity, inhibitor	1 µM	inhibition	< 10%
Cn1nc(C(F)(F)F)cc1-c1cnc(N2CCc3cc(S(=O)(=O)Nc4c(F)cc(Cl)cc4F)cc(N4CCCC4=O)c32)nc1	cell-free assay, competition with immobilised ligand	1 µM	remaining binding	100%
CNC(=O)c1cc(Oc2ccc(NC(=O)Nc3ccc(Cl)c(C(F)(F)F)c3)cc2)ccn1	enzyme activity, inhibitor	10 µM	inhibition	89%
CN([C@@H]1CCc2c(CC(=O)O)c3ccccc3n2C1)S(=O)(=O)c1ccc(F)cc1	cell-free assay, competition with immobilised ligand	1 µM	remaining binding	100%
Cc1ccc(C(=O)Nc2ccc(CN3CCN(C)CC3)c(C(F)(F)F)c2)cc1C#Cc1cnc2cccnn12	enzyme activity, inhibitor	23.5 nM	remaining activity	99%
O=C(Nc1cccnn1)N1CC(C/C=C/c2cncc(Oc3ccc(C(F)(F)F)cn3)n2)C1	cell-free assay, competition with immobilised ligand	1 µM	remaining binding	88%
Cn1cnc(Br)c1C1=CN(c2ncnc3[nH]cnc23)CCS1	enzyme activity, inhibitor, radiometric	50 nM	inhibition	15.2%
Cc1nc(Cc2cccc(C(F)(F)F)c2)sc1-c1ccc(C(N)=O)nc1	cell-free assay, competition with immobilised ligand	1 µM	remaining binding	100%
Cc1cc(NC(=O)c2cccc3cc(-c4cccc5[nH]nc(N)c45)ccc23)ccc1F	enzyme activity, inhibitor	0.1 µM	activity vs control	90%
